What was measured:
[1] = target: T1, Tissue alpha-L-fucosidase (Bos taurus, UniProt Q2KIM0); assay: Inhibition of bovine epididymis alpha-L-fucosidase assessed as p-nitrophenol release by spectrophotometrically
T1 sequence (Q2KIM0 whole entry): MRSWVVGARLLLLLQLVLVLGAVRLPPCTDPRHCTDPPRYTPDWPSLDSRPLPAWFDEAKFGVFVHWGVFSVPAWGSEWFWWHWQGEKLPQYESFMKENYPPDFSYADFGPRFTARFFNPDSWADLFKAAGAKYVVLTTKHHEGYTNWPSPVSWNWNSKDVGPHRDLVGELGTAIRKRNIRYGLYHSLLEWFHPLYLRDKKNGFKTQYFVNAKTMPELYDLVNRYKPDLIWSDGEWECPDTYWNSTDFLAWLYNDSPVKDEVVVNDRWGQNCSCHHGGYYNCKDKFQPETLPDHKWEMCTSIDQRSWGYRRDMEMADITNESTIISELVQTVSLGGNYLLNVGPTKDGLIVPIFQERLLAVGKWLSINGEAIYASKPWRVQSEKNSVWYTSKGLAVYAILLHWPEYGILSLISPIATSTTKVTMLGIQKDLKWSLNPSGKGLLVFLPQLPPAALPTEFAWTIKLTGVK
How it was run: (§1)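 Assayed with the appropriate p-nitrophenyl glycoside substrate at each enzyme's optimum pH.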

Oryza sativa = assay: Inhibition of rice alpha-glucosidase assessed as glucose release at 1000 uM by Glucose B-test
How it was run: (§2)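 Disaccharide substrate suited to each enzyme, at that enzyme's optimum pH. Released D-glucose was measured colorimetrically with the Glucose B-test.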

[2] = Inhibition of yeast alpha-glucosidase assessed as p-nitrophenol release by spectrophotometrically; design: species or system Saccharomyces cerevisiae; how it was run: as §1
[3] = target: Lysosomal alpha-glucosidase (Rattus norvegicus) (UniProt Q6P7A9); assay: Inhibition of rat intestinal maltase assessed as glucose release at 1000 uM by Glucose B-test
How it was run: (§3)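 Enzyme source was brush border membranes prepared from rat small intestine. Maltase, sucrase and isomaltase activities were read with the matching disaccharide substrate at each enzyme's optimum pH, and liberated D-glucose was quantified colorimetrically by Glucose B-test.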

[4] = target: Sucrase-isomaltase, intestinal (Rattus norvegicus) (UniProt P23739); assay: Inhibition of rat intestinal sucrase assessed as glucose release at 1000 uM by Glucose B-test; how it was run: as §3
[5] = target: Sucrase-isomaltase, intestinal (Rattus norvegicus) (UniProt P23739); assay: Inhibition of rat intestinal isomaltase assessed as glucose release at 1000 uM by Glucose B-test; how it was run: as §3
Rattus norvegicus = species: Rattus norvegicus; assay: Inhibition of rat epididymis alpha-mannosidase assessed as p-nitrophenol release at 1000 uM by spectrophotometrically
[6] = target: T2, Beta-mannosidase (Rattus norvegicus) (UniProt Q4FZV0); assay: Inhibition of rat epididymis beta-mannosidase assessed as p-nitrophenol release at 1000 uM by spectrophotometrically
T2 sequence (whole entry): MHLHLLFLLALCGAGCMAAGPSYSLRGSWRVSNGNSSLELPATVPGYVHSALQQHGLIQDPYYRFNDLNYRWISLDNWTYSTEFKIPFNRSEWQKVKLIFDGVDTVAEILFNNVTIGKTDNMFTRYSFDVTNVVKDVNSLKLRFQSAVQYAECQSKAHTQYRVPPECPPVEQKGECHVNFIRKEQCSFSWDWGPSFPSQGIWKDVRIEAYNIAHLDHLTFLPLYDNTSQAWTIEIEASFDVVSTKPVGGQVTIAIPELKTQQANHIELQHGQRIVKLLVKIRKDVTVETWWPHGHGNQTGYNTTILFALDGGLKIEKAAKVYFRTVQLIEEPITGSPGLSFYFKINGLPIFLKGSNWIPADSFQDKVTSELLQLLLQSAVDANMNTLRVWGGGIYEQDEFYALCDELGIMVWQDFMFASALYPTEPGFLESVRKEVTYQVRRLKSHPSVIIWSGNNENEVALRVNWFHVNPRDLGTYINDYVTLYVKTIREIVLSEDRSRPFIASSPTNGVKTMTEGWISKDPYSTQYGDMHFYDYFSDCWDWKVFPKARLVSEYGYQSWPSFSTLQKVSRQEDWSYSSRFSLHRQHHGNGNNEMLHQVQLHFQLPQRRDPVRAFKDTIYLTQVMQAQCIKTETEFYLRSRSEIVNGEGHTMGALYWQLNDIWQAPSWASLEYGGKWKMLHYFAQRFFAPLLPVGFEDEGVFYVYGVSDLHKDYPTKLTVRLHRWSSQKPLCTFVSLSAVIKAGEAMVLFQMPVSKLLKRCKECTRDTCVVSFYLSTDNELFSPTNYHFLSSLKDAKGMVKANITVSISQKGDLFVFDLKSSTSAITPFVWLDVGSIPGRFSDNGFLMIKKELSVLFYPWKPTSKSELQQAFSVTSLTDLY

[7] = target: Alpha-galactosidase (Coffea arabica) (UniProt Q42656); assay: Inhibition of coffee bean alpha-galactosidase assessed as p-nitrophenol release at 1000 uM by spectrophotometrically; how it was run: as §1
Beta-galactosidase = target: T3, Beta-galactosidase (Bos taurus, UniProt Q58D55); assay: Inhibition of bovine liver beta-galactosidase assessed as p-nitrophenol release by spectrophotometrically; how it was run: as §1
T3 sequence (Q58D55 whole entry): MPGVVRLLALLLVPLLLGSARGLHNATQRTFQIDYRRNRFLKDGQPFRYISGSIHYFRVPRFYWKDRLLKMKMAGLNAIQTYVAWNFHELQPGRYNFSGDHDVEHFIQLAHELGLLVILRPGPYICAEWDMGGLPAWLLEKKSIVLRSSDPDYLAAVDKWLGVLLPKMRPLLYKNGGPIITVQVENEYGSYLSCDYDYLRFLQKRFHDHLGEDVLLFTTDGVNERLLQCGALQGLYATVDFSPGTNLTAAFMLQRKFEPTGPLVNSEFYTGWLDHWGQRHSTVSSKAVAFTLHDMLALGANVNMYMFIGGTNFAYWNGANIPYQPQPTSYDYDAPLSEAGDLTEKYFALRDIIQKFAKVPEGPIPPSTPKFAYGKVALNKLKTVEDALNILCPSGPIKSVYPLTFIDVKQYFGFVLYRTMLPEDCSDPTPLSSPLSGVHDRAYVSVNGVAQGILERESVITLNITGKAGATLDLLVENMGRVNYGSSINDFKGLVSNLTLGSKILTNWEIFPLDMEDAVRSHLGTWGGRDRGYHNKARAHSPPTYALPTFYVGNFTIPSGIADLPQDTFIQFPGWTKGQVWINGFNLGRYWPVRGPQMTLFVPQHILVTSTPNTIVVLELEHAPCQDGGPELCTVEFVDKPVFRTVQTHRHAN

[8] = Inhibition of Aspergillus niger amyloglucosidase assessed as glucose release by Glucose B-test; how it was run: as §2
[9] = target: T4, Sucrase-isomaltase, intestinal (Rattus norvegicus, UniProt P23739); assay: Inhibition of rat intestinal sucrase assessed as glucose release by Glucose B-test
[10] = target: T4, Sucrase-isomaltase, intestinal; assay: Inhibition of rat intestinal isomaltase assessed as glucose release by Glucose B-test
Alpha-galactosidase = Alpha-galactosidase (Coffea arabica, UniProt Q42656); assay: Inhibition of coffee bean alpha-galactosidase assessed as p-nitrophenol release by spectrophotometrically; how it was run: as §1
[11] = target: T5, Beta-galactosidase (Bos taurus) (UniProt Q58D55); assay: Inhibition of bovine liver beta-galactosidase assessed as p-nitrophenol release at 1000 uM by spectrophotometrically; how it was run: as §1
T5 sequence (whole entry): T3 sequence (Q58D55 whole entry)

[12] = target: T6, Tissue alpha-L-fucosidase (Bos taurus) (UniProt Q2KIM0); assay: Inhibition of bovine epididymis alpha-L-fucosidase assessed as p-nitrophenol release at 1000 uM by spectrophotometrically; how it was run: as §1
T6 sequence (whole entry): T1 sequence (Q2KIM0 whole entry)

[13] = target: T7, Uncharacterized protein (Sus scrofa) (UniProt I3LIR5); assay: Inhibition of pig kidney trehalase assessed as p-nitrophenol release at 1000 uM by spectrophotometrically
T7 sequence (whole entry): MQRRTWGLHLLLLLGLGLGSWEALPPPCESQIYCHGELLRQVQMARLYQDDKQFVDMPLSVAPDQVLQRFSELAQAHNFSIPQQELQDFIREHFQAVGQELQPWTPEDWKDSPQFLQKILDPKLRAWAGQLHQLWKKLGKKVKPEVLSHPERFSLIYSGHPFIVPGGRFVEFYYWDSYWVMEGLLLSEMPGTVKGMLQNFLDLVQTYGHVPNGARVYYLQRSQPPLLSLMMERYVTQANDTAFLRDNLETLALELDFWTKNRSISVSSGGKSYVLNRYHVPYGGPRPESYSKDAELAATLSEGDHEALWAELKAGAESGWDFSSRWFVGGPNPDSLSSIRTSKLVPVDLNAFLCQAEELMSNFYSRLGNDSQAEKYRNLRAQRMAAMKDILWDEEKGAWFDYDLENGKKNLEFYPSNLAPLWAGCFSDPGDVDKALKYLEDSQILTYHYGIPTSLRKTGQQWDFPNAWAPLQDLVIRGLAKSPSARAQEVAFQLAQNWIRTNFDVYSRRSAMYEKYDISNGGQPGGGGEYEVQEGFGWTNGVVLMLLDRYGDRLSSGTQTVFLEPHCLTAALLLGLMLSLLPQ

Alpha-glucosidase MAL62 = Alpha-glucosidase MAL62 (Saccharomyces cerevisiae, UniProt P07265); assay: Inhibition of yeast maltase alpha-glucosidase assessed as glucose release by Glucose B-test
[14] = Inhibition of yeast isomaltase alpha-glucosidase assessed as glucose release by Glucose B-test
Saccharomyces cerevisiae = assay: Inhibition of yeast alpha-glucosidase assessed as p-nitrophenol release at 1000 uM by spectrophotometrically; how it was run: as §1
Aspergillus niger = assay: Inhibition of Aspergillus niger amyloglucosidase assessed as glucose release at 1000 uM by Glucose B-test; how it was run: as §2
Uncharacterized protein = target: T8, Uncharacterized protein (Sus scrofa, UniProt I3LIR5); assay: Inhibition of pig kidney trehalase assessed as p-nitrophenol release by spectrophotometrically
T8 sequence (I3LIR5 whole entry): T7 sequence (whole entry)

[15] = Inhibition of rice alpha-glucosidase assessed as glucose release by Glucose B-test; design: species or system Oryza sativa; how it was run: as §2
[16] = Inhibition of rat epididymis alpha-mannosidase assessed as p-nitrophenol release by spectrophotometrically
Beta-mannosidase = target: T9, Beta-mannosidase (Rattus norvegicus, UniProt Q4FZV0); assay: Inhibition of rat epididymis beta-mannosidase assessed as p-nitrophenol release by spectrophotometrically
T9 sequence (Q4FZV0 whole entry): T2 sequence (whole entry)

Lysosomal alpha-glucosidase (Rattus norvegicus), sequence (Q6P7A9 whole entry): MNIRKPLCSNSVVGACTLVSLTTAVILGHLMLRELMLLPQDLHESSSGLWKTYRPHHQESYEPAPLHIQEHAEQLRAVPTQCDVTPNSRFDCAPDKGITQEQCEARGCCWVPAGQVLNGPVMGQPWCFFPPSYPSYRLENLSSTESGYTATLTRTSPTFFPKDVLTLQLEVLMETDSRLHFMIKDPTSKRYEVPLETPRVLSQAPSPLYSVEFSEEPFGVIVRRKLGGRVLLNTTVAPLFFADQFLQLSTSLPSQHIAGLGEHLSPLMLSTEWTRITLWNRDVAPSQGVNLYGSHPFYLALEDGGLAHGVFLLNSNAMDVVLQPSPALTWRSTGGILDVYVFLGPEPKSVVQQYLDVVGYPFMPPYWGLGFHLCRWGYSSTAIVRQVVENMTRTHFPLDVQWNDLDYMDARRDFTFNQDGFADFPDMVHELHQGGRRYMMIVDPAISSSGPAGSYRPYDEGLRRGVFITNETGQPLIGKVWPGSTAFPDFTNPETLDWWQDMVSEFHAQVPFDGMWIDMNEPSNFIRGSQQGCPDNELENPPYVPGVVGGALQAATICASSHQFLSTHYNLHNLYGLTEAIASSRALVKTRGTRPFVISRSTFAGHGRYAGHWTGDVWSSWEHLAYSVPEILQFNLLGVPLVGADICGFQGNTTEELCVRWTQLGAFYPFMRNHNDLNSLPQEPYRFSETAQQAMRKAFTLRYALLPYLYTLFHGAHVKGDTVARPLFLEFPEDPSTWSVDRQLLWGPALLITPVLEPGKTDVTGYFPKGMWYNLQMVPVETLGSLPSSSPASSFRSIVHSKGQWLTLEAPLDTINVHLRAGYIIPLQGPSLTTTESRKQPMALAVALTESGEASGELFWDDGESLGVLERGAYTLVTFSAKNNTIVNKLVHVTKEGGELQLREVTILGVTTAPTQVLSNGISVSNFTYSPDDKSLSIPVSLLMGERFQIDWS
Sucrase-isomaltase, intestinal (Rattus norvegicus), sequence (P23739 1-1013 limits assumed): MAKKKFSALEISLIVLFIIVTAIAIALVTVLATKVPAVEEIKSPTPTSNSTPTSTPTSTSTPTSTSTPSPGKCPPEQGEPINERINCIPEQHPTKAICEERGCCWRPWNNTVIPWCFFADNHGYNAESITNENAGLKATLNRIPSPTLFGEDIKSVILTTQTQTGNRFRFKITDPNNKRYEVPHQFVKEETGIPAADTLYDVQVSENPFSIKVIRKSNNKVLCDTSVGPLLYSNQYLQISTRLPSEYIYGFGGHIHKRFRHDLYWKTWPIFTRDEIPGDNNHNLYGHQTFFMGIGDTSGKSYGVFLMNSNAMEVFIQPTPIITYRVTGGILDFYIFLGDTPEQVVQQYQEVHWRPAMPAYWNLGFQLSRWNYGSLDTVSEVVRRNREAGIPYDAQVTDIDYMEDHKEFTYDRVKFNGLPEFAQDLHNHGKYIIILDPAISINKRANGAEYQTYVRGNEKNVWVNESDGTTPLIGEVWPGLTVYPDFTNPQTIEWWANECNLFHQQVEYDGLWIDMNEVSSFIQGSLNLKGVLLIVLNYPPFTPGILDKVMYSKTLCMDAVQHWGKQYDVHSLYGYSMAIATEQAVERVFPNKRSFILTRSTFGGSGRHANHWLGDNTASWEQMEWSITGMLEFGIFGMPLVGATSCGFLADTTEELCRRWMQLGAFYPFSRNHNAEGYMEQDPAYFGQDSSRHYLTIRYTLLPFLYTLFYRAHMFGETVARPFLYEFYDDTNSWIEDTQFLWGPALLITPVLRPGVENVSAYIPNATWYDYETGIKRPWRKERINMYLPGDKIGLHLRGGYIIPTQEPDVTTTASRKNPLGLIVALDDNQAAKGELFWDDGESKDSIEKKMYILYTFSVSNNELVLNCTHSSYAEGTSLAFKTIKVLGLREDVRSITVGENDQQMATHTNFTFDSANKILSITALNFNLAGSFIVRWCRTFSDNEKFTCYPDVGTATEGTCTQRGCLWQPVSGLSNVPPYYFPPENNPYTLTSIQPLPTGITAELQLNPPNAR
Sucrase-isomaltase, intestinal (Rattus norvegicus), sequence (P23739 1014-1841 limits assumed): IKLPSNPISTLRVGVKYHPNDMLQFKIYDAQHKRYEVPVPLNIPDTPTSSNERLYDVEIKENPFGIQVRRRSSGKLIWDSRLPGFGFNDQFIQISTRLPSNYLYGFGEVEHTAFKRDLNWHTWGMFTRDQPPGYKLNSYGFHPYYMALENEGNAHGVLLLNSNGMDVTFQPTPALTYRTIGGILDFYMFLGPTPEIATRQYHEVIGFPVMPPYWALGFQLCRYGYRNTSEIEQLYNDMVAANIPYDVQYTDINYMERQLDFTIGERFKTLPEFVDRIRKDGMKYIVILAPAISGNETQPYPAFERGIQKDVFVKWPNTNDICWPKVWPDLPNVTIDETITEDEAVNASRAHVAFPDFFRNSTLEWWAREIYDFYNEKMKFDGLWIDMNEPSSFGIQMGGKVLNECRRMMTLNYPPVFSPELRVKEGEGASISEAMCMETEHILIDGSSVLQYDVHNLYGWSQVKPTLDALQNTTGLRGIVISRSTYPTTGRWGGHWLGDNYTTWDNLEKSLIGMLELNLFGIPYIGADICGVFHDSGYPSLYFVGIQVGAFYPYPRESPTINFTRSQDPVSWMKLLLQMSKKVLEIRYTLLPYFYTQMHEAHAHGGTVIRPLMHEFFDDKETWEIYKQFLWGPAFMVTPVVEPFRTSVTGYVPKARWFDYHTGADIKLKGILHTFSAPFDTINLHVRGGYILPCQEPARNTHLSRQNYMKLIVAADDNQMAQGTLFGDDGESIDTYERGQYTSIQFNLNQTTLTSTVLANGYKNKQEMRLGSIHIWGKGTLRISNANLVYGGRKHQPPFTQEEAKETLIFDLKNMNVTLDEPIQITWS
Alpha-glucosidase MAL62, sequence (P07265 whole entry): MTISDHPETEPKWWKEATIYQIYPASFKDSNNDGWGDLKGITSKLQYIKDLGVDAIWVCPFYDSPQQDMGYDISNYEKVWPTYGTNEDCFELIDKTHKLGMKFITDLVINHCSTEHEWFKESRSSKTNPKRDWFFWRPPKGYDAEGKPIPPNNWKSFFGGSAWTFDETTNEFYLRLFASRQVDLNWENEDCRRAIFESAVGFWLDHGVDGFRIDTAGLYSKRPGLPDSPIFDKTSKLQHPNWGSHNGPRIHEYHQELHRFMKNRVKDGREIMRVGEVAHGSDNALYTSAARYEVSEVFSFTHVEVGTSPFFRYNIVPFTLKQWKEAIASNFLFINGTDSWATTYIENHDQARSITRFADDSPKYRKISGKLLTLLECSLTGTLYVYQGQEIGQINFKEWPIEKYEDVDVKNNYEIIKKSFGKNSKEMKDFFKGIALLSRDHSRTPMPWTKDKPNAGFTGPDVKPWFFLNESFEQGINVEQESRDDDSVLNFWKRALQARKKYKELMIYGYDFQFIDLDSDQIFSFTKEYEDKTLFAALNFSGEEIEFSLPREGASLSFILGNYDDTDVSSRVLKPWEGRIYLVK
Alpha-galactosidase (Coffea arabica), sequence (Q42656 16-378 limits assumed): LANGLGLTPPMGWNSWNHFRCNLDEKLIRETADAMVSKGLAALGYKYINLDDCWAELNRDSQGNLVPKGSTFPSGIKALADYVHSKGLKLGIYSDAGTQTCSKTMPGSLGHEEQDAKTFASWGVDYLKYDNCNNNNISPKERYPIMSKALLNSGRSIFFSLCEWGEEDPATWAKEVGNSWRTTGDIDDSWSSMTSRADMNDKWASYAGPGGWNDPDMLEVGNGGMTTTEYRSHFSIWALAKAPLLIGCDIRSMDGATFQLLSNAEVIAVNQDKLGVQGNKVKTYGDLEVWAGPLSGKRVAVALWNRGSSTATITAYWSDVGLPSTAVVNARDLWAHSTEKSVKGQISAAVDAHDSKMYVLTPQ
T4 sequence (P23739 1-1013 limits assumed): as the sequence (P23739 1-1013 limits assumed) above
T4 sequence (P23739 1014-1841 limits assumed): as the sequence (P23739 1014-1841 limits assumed) above
Alpha-galactosidase, sequence (Q42656 whole entry): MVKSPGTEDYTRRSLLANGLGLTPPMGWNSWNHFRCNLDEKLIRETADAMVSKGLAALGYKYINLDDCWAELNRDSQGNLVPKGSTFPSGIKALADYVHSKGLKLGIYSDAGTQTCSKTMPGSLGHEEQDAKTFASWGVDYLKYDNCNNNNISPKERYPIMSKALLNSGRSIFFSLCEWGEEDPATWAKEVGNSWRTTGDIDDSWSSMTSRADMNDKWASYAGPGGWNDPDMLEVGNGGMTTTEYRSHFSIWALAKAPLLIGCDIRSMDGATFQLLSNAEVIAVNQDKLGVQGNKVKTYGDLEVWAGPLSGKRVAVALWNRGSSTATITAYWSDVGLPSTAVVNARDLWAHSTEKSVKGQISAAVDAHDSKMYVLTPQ

Structure (SMILES) | inhibition (Oryza sativa) | IC50 [2] | inhibition [3] | inhibition [4] | inhibition [5] | inhibition (Rattus norvegicus) | inhibition [6] | inhibition [7] | IC50 [8] | inhibition [11] | inhibition [12] | IC50 (Alpha-glucosidase MAL62) | IC50 [14] | also measured
C[C@H]1O[C@H](OC[C@H]2NC[C@@H](O)[C@@H](O)[C@@H]2O)[C@@H](O)[C@@H](O)[C@@H]1O | – | – | – | – | – | – | – | – | – | – | – | – | – | Ki [1]: 0.06 µM
C[C@H]1N[C@@H](CO)[C@H](O)[C@H]1O | < 50% | 570 µM | < 50% | < 50% | < 50% | < 50% | < 50% | < 50% | 510 µM | – | – | – | – | IC50 (Beta-galactosidase): 420 µM; IC50 [1]: 1 µM; Ki [1]: 0.49 µM
OCCN1C[C@@H](O)[C@H](O)[C@H]1CO | < 50% | 290 µM | < 50% | – | – | < 50% | < 50% | – | 620 µM | < 50% | < 50% | 78 µM | 12 µM | IC50 [9]: 250 µM; IC50 [10]: 84 µM; IC50 (Alpha-galactosidase): 700 µM; inhibition [13]: < 50%
OC[C@H]1NC[C@H](O)[C@@H](O)[C@@H]1O [DUVOGLUSTAT] | – | – | – | – | – | – | – | – | – | – | – | 110 µM | 42 µM | IC50 (Uncharacterized protein): 41 µM
OC[C@H]1NC[C@@H](O)[C@@H]1O | – | 1.2 µM | – | – | – | – | – | < 50% | 400 µM | < 50% | < 50% | 0.84 µM | 0.11 µM | IC50 [15]: 120 µM; IC50 [16]: 150 µM; IC50 (Beta-mannosidase): 290 µM; IC50 (Uncharacterized protein): 2.5 µM

The next lines start with results.

inhibition (Oryza sativa) | IC50 [2] | inhibition [3] | inhibition [4] | inhibition [5] | inhibition (Rattus norvegicus) | inhibition [6] | inhibition [7] | IC50 [8] | inhibition [11] | inhibition [12] | IC50 (Alpha-glucosidase MAL62) | IC50 [14] | Structure (SMILES) | also measured
< 50% | – | < 50% | < 50% | < 50% | < 50% | < 50% | < 50% | – | < 50% | < 50% | – | – | OC[C@H]1NC[C@@H](O[C@@H]2O[C@H](CO)[C@@H](O)[C@H](O)[C@H]2O)[C@@H]1O | inhibition (Saccharomyces cerevisiae): < 50%; inhibition (Aspergillus niger): < 50%
< 50% | – | < 50% | < 50% | < 50% | < 50% | < 50% | < 50% | – | < 50% | < 50% | – | – | OC[C@H]1O[C@@H](OC[C@H]2NC[C@@H](O)[C@@H]2O)[C@H](O)[C@@H](O)[C@@H]1O | inhibition (Saccharomyces cerevisiae): < 50%; inhibition (Aspergillus niger): < 50%

Reference: ChEMBL document CHEMBL1148104, “New sugar-mimic alkaloids from the pods of Angylocalyx pynaertii” (J Nat Prod, 2002)
